Measurements pooled from the literature.
Each line is one published result; the experiments were not run side by side.
CFTR: Cystic fibrosis transmembrane conductance regulator (CFTR, Homo sapiens, UniProt P13569)
ADORA2B: Adenosine receptor A2b (ADORA2B, Homo sapiens, UniProt P29275)
PKN3: Serine/threonine-protein kinase N3 (PKN3, Homo sapiens, UniProt Q6P5Z2)

Compound | target | assay | setting | inhibition [%]
CC(C)(NC(=O)OC1CCCCC1)c1csc(-c2ccc(F)cc2)n1 | N-terminal Xaa-Pro-Lys N-methyltransferase 1 (Homo sapiens, UniProt Q9BV86) | enzyme activity, inhibitor, fluorescence | 100 µM | < 50
O=C(NN=Cc1cc(Br)c(O)c(Br)c1)C(=O)Nc1ccc2ccccc2c1 | CFTR | ion current, inhibitor | 50 µM | 80
CC(=O)c1nn(CC(=O)N2C[C@H](F)C[C@H]2C(=O)Nc2cccc(Br)n2)c2ccc(-c3cnc(C)nc3)cc12 | Chymase (CMA1, Homo sapiens, UniProt P23946) | enzyme activity, inhibitor | 10 µM | -1.2
CCN(c1cc(C#CCN2CCOCC2)cc(C(=O)NCc2c(C)cc(C)[nH]c2=O)c1C)[C@H]1CC[C@H](N(C)CCOC)CC1 | Histone-lysine N-methyltransferase NSD2 (NSD2, Homo sapiens, UniProt O96028) | enzyme activity, inhibitor | 1 µM | 26
O=C(CNc1cccc2ccccc12)NN=Cc1cc(Br)c(O)c(Br)c1O | CFTR | ion current, inhibitor | 50 µM | 86
Oc1cccc(Nc2nc(-c3ccc(F)cc3F)cs2)c1 | ADORA2B | cell-free assay | 10 µM | -11.9
C#CCN1CCCn2c1nc1c2c(=O)n(C)c(=O)n1C | ADORA2B | ligand displacement, radioligand | 10 µM, cell membranes | 29
COc1cc(NC(C)=O)c(Cl)cc1C(=O)Nc1nccs1 | ADORA2B | cell-free assay | 10 µM | -34.6
Cn1cncc1C1=CN(c2ncnc3[nH]cnc23)CCS1 | PKN3 | enzyme activity, inhibitor, radiometric | 50 nM | 18.6
CC(=NNC(=O)CNc1ccc2ccccc2c1)c1cc(Br)c(O)c(Br)c1O | CFTR | ion current, inhibitor | 50 µM | 81
C=CN1CCCn2c1nc1c2c(=O)n(C)c(=O)n1C | ADORA2B | ligand displacement, radioligand | 10 µM, cell membranes | 1
O=C(c1ccc(Cl)cc1)N(Cc1ccccc1)C1CCCCC1 | Prostaglandin E2 receptor EP2 subtype (PTGER2, Homo sapiens, UniProt P43116) | cell-free assay | 10 µM | 14.3
CC(C)N1CCCn2c1nc1c2c(=O)n(C)c(=O)n1C | ADORA2B | ligand displacement, radioligand | 10 µM, cell membranes | -4
CC(/C=C/C(=O)NO)=C\[C@@H](C)C(=O)c1ccc(N(C)C)cc1 | Histone deacetylase 11 (HDAC11, Homo sapiens, UniProt Q96DB2) | enzyme activity, inhibitor, fluorescence | 20 µM | < 50
C=CCN1CCCn2c1nc1c2c(=O)n(C)c(=O)n1C | ADORA2B | ligand displacement, radioligand | 10 µM, cell membranes | 6
CC(Nc1ccc2ccccc2c1)C(=O)NN=Cc1cc(Br)c(O)c(Br)c1 (stereo not drawn) | CFTR | ion current, inhibitor | 50 µM | 80
CCCCCN1CCCn2c1nc1c2c(=O)n(C)c(=O)n1C | ADORA2B | ligand displacement, radioligand | 10 µM, cell membranes | -3
O=C(c1ccc(F)cc1)N(Cc1ccccc1)C1CCCCC1 | Muscarinic acetylcholine receptor M1 (CHRM1, Homo sapiens, UniProt P11229) | cell-free assay | 10 µM | -1
CCCCCC(C)N1CCCn2c1nc1c2c(=O)n(C)c(=O)n1C (stereo not drawn) | ADORA2B | ligand displacement, radioligand | 10 µM, cell membranes | -3
O=C(CNc1cccc2ccccc12)NN=Cc1cc(Br)c(O)c(Br)c1 | CFTR | ion current, inhibitor | 50 µM | 87
Cn1cnc(Br)c1C1=CN(c2ncnc3[nH]cnc23)CCS1 | PKN3 | enzyme activity, inhibitor, radiometric | 50 nM | 29.2
CN(C)C1CCN(CC#Cc2nn(C3CCCC3)c3nc(NCc4ccccc4)ncc23)C1 (stereo not drawn) | Dual specificity protein kinase CLK2 (CLK2, Homo sapiens, UniProt P49760) | enzyme activity, inhibitor, FRET | 10 µM | 33
CC(C)CCCC(C)N1CCCn2c1nc1c2c(=O)n(C)c(=O)n1C (stereo not drawn) | ADORA2B | ligand displacement, radioligand | 10 µM, cell membranes | 0
O=C(CNc1ccc(Cl)cc1)NN=Cc1cc(Br)c(O)c(Br)c1O | CFTR | ion current, inhibitor | 50 µM | 91
